Assay outcomes: PubChem, several laboratories
Most compounds without a hit are left out; they make up all but 3.1% or so of the library.
ADAM10 inh: ADAM10 inhibition, QFRET primary screen | AID 720582 | O14672 | recombinant ADAM10, EDANS/DABCYL FRET peptide cleavage, 3 h | 370,000 tested, 0.62% active | inhibition, % at 7 µM;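 active = inhibition above a per-campaign cutoff equal to the mean of compounds falling between control-based bounds plus 3 SD, cut at about 20% in these data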;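 also: 0% = DMSO wells while the 100% control is not disclosed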
Target sequence (O14672 214-748 limits assumed): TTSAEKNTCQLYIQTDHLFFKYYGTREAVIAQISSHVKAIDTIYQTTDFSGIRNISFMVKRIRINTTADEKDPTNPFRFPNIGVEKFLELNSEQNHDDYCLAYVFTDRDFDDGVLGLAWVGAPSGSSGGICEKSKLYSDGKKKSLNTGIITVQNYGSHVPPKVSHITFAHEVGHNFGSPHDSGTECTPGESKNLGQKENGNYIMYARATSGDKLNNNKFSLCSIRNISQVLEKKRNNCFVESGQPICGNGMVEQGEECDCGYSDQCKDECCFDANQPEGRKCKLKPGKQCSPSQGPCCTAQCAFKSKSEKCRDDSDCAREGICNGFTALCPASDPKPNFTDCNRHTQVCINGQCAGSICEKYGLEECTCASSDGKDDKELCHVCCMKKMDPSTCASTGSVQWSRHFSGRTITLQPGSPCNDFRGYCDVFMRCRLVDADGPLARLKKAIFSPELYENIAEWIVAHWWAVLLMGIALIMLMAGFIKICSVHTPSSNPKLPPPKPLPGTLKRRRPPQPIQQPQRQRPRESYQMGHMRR
V-ATPase pHluor: yeast V-ATPase proton transport regulation by pHLuorin. response, % at 10 µM. 350,000 tested, 0.37% active. AID 504577. S. cerevisiae, pHLuorin cytosolic pH fluorescence; in the data active = response mostly above about 7.3%, no sharp cut-off; inactive = mostly below about 5.4%; also: actives read high
ADAM17 inh: ADAM17 inhibition, QFRET primary screen; P78536; 370,000 tested, 0.83% active; inhibition, % at 6.95 µM; AID 720648; recombinant ADAM17, EDANS/DABCYL FRET peptide cleavage;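 active = inhibition above the mean of compounds lying between control limits plus 3 SD, set per campaign, cut at about 8.5% in these data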;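 also: 0% = DMSO-only wells as the low control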
MPTP block: permeability transition pore inhibition. isolated mouse mitochondria, Ca2+ swelling absorbance, 30 min. inhibition, % at 10 µM. 360,000 tested, 1.4% active. AID 602449;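 active = inhibition of 50% or more, scaled per plate between neutral and stimulator controls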;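 also: 0% = DMSO wells given calcium and 100% = 1 mM EGTA wells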
aDG glyco up: alpha-DG glycosylation activation; Pro5-aDG cells, alpha-DG glycosylation AlphaScreen (IIH6); 0% Pro5, 100% B10-LARGE cell signal; activation, % at 10 µM; 360,000 tested, 0.22% active; AID 624168;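 active = activation of at least 8% versus controls, or a plate z-score of at least 8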;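 also: Pro5 are CHO cells carrying HIG-tagged alpha-DG that lacks glycosylation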
Lipid droplet: modulators of hepatic lipid droplet formation | AML12 mouse hepatocytes, oleate lipid droplets, BODIPY imaging | AID 1656 | inhibition, % at 6.5 µM | 240,000 tested, 0.4% active;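 active = lipid droplet intensity inhibited by at least 50%, with more than 500 cells counted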
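Assay system: AML12 hepatocytes (mouse) / Also added: 100 µM oleic acid challenge / Times: overnight treatment with compound plus oleate / Detection: high-content imaging of BODIPY-stained droplets and DAPI nuclei / Evaluation: % inhibition of lipid droplet signal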
Rh123 counter: Rhodamine 123 counter-screen of mitochondrial pore hits; inhibition, % at 10 µM; isolated mitochondria, membrane potential, Rhodamine 123 fluorescence; 5,000 tested, 78% active; shares compounds with MPTP block; in the data active = inhibition above about 22%;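 also: 0% = DMSO vehicle and 100% = positive control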
* = called active by the depositor; i = inactive; . = not tested or not shown.

SMILES	ADAM10 inh	V-ATPase pHluor	ADAM17 inh	MPTP block	aDG glyco up	Lipid droplet	Rh123 counter
CN1CCN(C2=Cc3ccccc3Sc3cc(F)c(Cl)cc32)CC1	4.8	-0.5	0.7	31.9	2.4	-11.9	.
O=C(Nc1cccc(O)c1)c1cccc(S(=O)(=O)N2CCCC2)c1	-0.6	-1.1	-3.5	-1.2	-0.2	21.4	.
CCC1CCCCN1C(=O)c1cccc(S(=O)(=O)Nc2cc(C(F)(F)F)ccc2Cl)c1 (stereo unspecified)	13.2	3.2	3.4	73.5*	0.2	0.4	80.7*
C[C@H]1[C@@H](OC(=O)Nc2ccc(Cl)cc2)CC[C@@]23CCCN2C(=O)CCC[C@@H]13	-0.7	.	-2.3	.	.	.	.
O=C(CCc1ccccc1-c1ccccc1CCNC(=O)c1c(F)cccc1F)NCc1ccccc1	6.2	.	2.3	.	.	.	.
O=c1cc(-c2ccccc2)nc2c(-c3ccccc3)c(C(F)(F)F)[nH]n12	i	-3.5	i	63.6*	0.0	-13.3	47.3*
CCCCCCN1CCS(=O)(=O)N(Cc2ccc(Cl)cc2)C(C(=O)OC)C1 (stereo unspecified)	2.2	.	-3.7	.	.	.	.
O=C(Nc1c(-c2ccc(F)c(F)c2)nc2ncccn12)C1CC1	i	.	-230.2	.	.	.	.
COC(=O)c1ccc(NC(=O)N2CCCC(C(=O)c3ccccc3OC)C2)cc1 (stereo unspecified)	1.7	-4.2	2.8	69.6*	0.0	10.3	75.4*
CC(CNC(=S)Nc1cc(F)cc(F)c1)CSc1ccc(Cl)cc1 (stereo unspecified)	13.3	1.2	5.6	97.1*	0.3	-3.4	88.8*
CCOC(=O)/C(C#N)=C1/C=C(C)NC(c2ccccc2O)=N1	-5.7	-0.2	-4.5	94.3*	0.5	-13.7	88.6*
Cc1cc(OCc2cc(C(=O)N3CCC(Oc4cccnc4)CC3)no2)cc(C)c1Cl	12.8	-3.4	-3.3	68.6*	1.2	4.8	102.4*
COc1ccccc1CNc1nc(NCc2ccc3occc3c2)c2sccc2n1	1.1	.	3.3	71.7*	0.2	.	99.5*
Cc1ccc(-c2noc(C3CCCN(C(=O)c4ccc(C(C)(C)C)cc4)C3)n2)o1 (stereo unspecified)	6.4	2.1	3.3	61.1*	1.2	29.2	39.0*
Nc1nonc1N/N=C/c1c(O)ccc2ccccc12	14.3	4.2	2.7	55.5*	-0.4	5.3	73.8*
CC(=O)c1ccc(N2CCN(S(=O)(=O)c3ccc4c(c3)CC(C)N4C(=O)C3CC3)CC2)cc1 (stereo unspecified)	1.4	1.5	-4.1	96.9*	5.0	-30.9	107.9*
O=C(Nc1ccc(Cl)cc1)Nc1nc(-c2sccc2Br)cs1	0.8	6.5	-2.8	40.9	-0.3	.	.
CC(=O)O[C@H]1[C@H](OC(C)=O)C[C@]2(OC(C)=O)C[C@H]1OC2=O	-4.3	.	-8.4	.	.	.	.
CCCC[C@H]1C2CC(OC(=O)Nc3ccccc3C)C(C2)[C@H]2CCCCN21 (stereo partly specified)	-4.5	.	-4.4	.	.	.	.
Cc1ccc(NC(=O)CC(O)(C(F)(F)F)C(F)(F)F)cc1	8.8	0.5	0.6	63.8*	0.3	.	81.5*
COc1ccc(S(=O)(=O)N2CCN(c3ccc(C)cc3C)CC2)cc1OC	3.6	5.4	6.2	56.8*	0.0	-30.4	81.8*
Cc1cc2oc3cc(NCCC4CCCN4C)ccc3c(=O)c2cc1C (stereo unspecified)	i	2.3	i	93.6*	0.9	.	-23.3
O=Cc1ccc(Oc2cc(-c3ccccc3)nc(-c3ccccc3)n2)cc1	-4.6	-0.8	-4.1	-29.3	-0.3	-1.7	.
O=C(COc1ccc2ccccc2c1Br)Nc1ccncc1	-10.2	-1.2	3.6	91.9*	0.7	-7.6	81.6*
N#Cc1c(C(F)(F)F)cc(-c2ccc(Cl)cc2)[nH]c1=O	i	-4.2	i	92.6*	-0.1	-1.2	82.1*
O=C(c1ccccc1F)N1CCN(S(=O)(=O)c2ccc3c(c2)OCCO3)CC1	3.6	-0.2	2.5	0.3	-0.1	.	.
CC(C)[C@@H]1C(=O)N[C@H](Cc2cn(S(=O)(=O)c3ccccc3)c3ccccc23)C(=O)N1C	-5.9	.	-4.8	.	.	.	.
C#CCCN([C@@H](CC(C)C)C(=O)OC)S(=O)(=O)c1ccc(F)cc1Br	11.6	.	6.9	.	.	.	.
COc1cc(Cl)cc2c1Sc1ccccc1/C2=C/CCN(C)C	.	1.9	.	82.2*	2.0	-15.8	-4.2
